Results published in ChEMBL document CHEMBL2390869, “Evolution of novel tricyclic CRTh2 receptor antagonists from a (E)-2-cyano-3-(1H-indol-3-yl)acrylamide scaffold” (Bioorg Med Chem Lett, 2013).
≈ marks a conversion by molar mass, not a printed value.

Legend:
[1] = Oral bioavailability in Wistar rat at 10 mg/kg; type: ADME, organism-based; settings: in vivo
Method in brief: (§1)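 Single doses given to three male Wistar rats per route: 10 mg/kg orally and 1 mg/kg intravenously, as a solution in 20% propyleneglycol/80% buffer. Plasma PK parameters were derived. CL, terminal T1/2 and Vss come from the intravenous arm. AUC0–last comes from the oral arm.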

[2] = Volume of distribution at steady state in Wistar rat at 10 mg/kg, po and 1 mg/kg, iv; type: ADME, organism-based; settings: in vivo, read-out: Vdss; method in brief: as §1
[3] = Terminal half life in Wistar rat at 10 mg/kg, po and 1 mg/kg, iv; type: ADME, organism-based; settings: in vivo, read-out: beta t1/2 (converted); method in brief: as §1
[4] = Clearance in Wistar rat at 10 mg/kg, po and 1 mg/kg, iv; type: ADME, organism-based; settings: in vivo; method in brief: as §1
[5] = Cmax in Wistar rat at 10 mg/kg, po and 1 mg/kg, iv; type: ADME, organism-based; settings: in vivo; method in brief: as §1
[6] = AUC (0 to last) in Wistar rat at 10 mg/kg, po; type: ADME, organism-based; parameters: time 0 - last, dose 10 mg/kg, route oral; settings: plasma; method in brief: as §1
[7] = Stability in simulated intestinal fluid after 4 hrs by LC/MS analysis; type: physicochemical; settings: read-out: Stability
Method in brief: (§2)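 Compound incubated in simulated gastric fluid for 1 h or simulated intestinal fluid for 4 h. Unchanged parent recovered and measured by LC–MS, expressed as % parent.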

[8] = Stability in simulated gastric fluid after 1hr by LC/MS analysis; type: physicochemical; settings: read-out: Stability; method in brief: as §2
[9] = Solubility of the compound in buffer at pH 4; type: physicochemical
Method in brief: (§3)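 Solubility measured in buffered aqueous solution at pH 4 and pH 7, and in water, where the final pH of the aqueous solution was 4.6.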

[10] = Solubility of the compound in buffer at pH 7; type: physicochemical; method in brief: as §3
[11] = Aqueous solubility of the compound in water at pH 4.6; type: physicochemical; method in brief: as §3
[12] = Lipophilicity, log D of the compound at pH 7.4; type: physicochemical; settings: buffer
[13] = Intrinsic clearance in rat hepatocytes measured per 10^6 cells; type: ADME, cell-based, Hepatocyte; settings: read-out: CLH
Method in brief: (§4)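 Intrinsic clearance determined in human and rat liver microsomes (per mg protein) and in rat hepatocytes (per 10⁶ cells).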

[14] = Intrinsic clearance in rat liver microsomes assessed per mg of protein; type: ADME, Microsome; settings: read-out: CLH; method in brief: as §4
[15] = Metabolic stability in human plasma assessed as compound remaining after 4 hrs; type: ADME, cell-free; settings: read-out: Stability
Method in brief: (§5)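 Compound incubated in rat and human plasma for up to 4 h. Unchanged parent quantified by LC–MS, reported as % parent remaining at 4 h plus elimination half-life.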

[16] = Intrinsic clearance in human liver microsomes assessed per mg of protein; type: ADME, Microsome; settings: read-out: CLH; method in brief: as §4
[17] = Half life in rat plasma; type: ADME, cell-free; method in brief: as §5
[18] = Half life in human plasma; type: ADME, cell-free; method in brief: as §5
[19] = Metabolic stability in rat plasma assessed as compound remaining after 4 hrs; type: ADME, cell-free; settings: read-out: Stability; method in brief: as §5
[20] = biological target: Cytochrome P450 2D6 (Homo sapiens, UniProt P10635); experiment: Inhibition of CYP2D6 (unknown origin); type: ADME
Sequence of Cytochrome P450 2D6 (P10635 whole entry): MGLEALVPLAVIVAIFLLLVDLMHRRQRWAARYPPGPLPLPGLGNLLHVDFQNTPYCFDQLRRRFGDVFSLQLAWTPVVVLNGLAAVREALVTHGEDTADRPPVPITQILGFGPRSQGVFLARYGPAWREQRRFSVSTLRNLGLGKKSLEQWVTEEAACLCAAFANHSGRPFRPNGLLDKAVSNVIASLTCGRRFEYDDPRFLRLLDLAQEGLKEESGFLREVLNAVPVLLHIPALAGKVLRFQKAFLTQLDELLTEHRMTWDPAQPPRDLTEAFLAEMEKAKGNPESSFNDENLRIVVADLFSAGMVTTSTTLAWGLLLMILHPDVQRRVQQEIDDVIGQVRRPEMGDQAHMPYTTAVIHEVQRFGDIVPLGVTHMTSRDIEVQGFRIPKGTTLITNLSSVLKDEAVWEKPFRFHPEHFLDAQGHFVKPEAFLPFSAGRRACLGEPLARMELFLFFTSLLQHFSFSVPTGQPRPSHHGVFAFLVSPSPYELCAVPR

[21] = biological target: Cytochrome P450 3A4 (Homo sapiens, UniProt P08684); experiment: Inhibition of CYP3A4 (unknown origin); type: ADME
Sequence of Cytochrome P450 3A4 (P08684 whole entry): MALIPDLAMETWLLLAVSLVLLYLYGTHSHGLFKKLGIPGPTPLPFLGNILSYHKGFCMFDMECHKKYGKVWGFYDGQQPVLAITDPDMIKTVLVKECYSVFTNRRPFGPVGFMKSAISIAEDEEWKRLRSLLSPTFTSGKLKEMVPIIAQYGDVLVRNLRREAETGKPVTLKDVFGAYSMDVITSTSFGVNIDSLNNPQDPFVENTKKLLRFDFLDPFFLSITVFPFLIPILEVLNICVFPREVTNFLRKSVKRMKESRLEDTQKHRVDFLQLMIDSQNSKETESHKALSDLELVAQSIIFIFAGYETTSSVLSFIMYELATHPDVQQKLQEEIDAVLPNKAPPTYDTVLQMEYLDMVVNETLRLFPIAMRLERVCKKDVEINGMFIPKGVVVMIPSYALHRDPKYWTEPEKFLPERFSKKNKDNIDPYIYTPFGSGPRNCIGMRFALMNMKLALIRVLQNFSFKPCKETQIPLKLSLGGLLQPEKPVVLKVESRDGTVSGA

[22] = biological target: Cytochrome P450 2C9 (Homo sapiens, UniProt P11712); experiment: Inhibition of CYP2C9 (unknown origin); type: ADME
Sequence of Cytochrome P450 2C9 (P11712 whole entry): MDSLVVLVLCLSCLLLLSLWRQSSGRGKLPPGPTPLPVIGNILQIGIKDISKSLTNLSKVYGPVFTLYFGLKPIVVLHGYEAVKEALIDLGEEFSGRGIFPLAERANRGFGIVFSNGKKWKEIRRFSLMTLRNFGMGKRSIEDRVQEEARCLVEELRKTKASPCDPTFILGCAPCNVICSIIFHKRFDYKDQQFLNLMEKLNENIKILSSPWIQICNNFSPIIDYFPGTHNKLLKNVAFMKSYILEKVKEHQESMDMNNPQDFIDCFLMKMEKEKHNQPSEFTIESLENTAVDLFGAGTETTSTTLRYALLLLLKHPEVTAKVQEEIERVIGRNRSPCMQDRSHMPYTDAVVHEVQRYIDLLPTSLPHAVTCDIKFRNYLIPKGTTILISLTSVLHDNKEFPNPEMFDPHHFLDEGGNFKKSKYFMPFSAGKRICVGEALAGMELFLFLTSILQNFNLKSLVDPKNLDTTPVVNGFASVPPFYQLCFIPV

[23] = biological target: Prostaglandin E2 receptor EP4 subtype (Homo sapiens, UniProt P35408); experiment: Inhibition of PGE2 binding to human EP4 receptor
Sequence of Prostaglandin E2 receptor EP4 subtype (P35408 whole entry): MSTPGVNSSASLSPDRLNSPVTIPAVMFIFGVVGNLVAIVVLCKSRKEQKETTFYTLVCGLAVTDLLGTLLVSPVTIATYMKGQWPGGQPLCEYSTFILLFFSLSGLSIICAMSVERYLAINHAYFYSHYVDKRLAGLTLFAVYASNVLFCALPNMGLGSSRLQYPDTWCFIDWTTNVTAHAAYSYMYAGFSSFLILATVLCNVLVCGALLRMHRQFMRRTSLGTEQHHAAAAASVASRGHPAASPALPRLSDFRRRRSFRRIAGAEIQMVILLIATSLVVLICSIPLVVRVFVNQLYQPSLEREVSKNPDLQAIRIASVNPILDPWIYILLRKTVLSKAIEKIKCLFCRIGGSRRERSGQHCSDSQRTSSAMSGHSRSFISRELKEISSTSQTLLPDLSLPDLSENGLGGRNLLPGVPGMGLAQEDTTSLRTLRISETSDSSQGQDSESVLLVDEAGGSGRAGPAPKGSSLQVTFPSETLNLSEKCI

[24] = biological target: T1, Prostaglandin E2 receptor EP3 subtype (Homo sapiens, UniProt P43115); experiment: Antagonist activity at human EP3 receptor assessed as inhibition of PGE2-induced Ca2+ mobilization by FLIPR assay; type: functional
T1 sequence (P43115 whole entry): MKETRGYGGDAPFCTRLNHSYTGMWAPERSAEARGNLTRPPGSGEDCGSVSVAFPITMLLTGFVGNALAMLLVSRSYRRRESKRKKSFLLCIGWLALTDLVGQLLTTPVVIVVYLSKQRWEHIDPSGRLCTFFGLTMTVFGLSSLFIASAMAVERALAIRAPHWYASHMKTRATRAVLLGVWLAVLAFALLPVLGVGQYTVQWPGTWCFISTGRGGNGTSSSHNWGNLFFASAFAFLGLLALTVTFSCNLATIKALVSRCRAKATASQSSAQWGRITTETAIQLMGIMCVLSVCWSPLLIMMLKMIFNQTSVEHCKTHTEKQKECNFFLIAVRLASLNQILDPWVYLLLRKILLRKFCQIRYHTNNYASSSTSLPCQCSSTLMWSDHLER
Method in brief: (§6)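 Antagonism measured as inhibition of agonist-induced Ca2+ mobilization by FLIPR: PGE2 as agonist for human EP1 and EP3, U46619 as agonist for human TP. Values are IC50.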

[25] = biological target: T2, Prostaglandin E2 receptor EP1 subtype (Homo sapiens, UniProt P34995); experiment: Antagonist activity at human EP1 receptor assessed as inhibition of PGE2-induced Ca2+ mobilization by FLIPR assay; type: functional; method in brief: as §6
T2 sequence (P34995 whole entry): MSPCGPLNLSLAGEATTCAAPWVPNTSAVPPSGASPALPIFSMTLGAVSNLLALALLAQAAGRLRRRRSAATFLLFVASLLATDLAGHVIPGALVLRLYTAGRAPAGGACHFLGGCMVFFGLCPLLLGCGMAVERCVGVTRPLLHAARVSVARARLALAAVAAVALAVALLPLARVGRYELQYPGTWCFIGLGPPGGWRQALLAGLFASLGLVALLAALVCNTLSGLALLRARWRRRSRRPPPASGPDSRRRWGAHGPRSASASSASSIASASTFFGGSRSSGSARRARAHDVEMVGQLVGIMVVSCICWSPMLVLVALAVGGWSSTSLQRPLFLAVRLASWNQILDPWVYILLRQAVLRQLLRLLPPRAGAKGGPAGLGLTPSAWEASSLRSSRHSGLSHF

[26] = biological target: T3, Prostaglandin D2 receptor (Homo sapiens, UniProt Q13258); experiment: Inhibition of PGD2 binding to human DP1 receptor
T3 sequence (Q13258 whole entry): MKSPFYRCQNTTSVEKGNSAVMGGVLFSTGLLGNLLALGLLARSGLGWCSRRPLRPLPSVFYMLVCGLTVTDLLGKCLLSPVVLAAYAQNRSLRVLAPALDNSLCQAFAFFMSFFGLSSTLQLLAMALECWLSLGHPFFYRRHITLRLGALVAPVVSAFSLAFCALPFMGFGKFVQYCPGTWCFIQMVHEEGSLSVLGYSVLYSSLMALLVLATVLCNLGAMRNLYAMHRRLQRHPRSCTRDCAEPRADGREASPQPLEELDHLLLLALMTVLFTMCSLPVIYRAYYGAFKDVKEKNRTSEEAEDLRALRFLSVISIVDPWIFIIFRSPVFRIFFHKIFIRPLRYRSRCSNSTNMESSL

[27] = biological target: T4, Prostaglandin D2 receptor 2 (Homo sapiens, UniProt Q9Y5Y4); experiment: Displacement of [3H]PGD2 from human CRTh2 receptor
T4 sequence (Q9Y5Y4 whole entry): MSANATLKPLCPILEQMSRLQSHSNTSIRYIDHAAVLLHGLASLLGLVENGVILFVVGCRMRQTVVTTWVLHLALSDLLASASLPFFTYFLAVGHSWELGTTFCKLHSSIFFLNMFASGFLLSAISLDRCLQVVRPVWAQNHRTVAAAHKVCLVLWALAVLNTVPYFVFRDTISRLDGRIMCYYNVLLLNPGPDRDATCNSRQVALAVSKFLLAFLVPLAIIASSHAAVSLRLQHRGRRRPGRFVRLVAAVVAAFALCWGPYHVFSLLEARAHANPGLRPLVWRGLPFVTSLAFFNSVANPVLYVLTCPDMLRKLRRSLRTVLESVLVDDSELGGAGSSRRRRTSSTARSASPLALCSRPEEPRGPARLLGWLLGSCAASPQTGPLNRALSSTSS
Method in brief: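 Human CRTh2 binding assay run in assay buffer. IC50 reported as the mean of at least three experiments.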

[28] = biological target: T4, Prostaglandin D2 receptor 2; experiment: Displacement of [3H]PGD2 from human CRTh2 receptor in presence of human serum albumin
Method in brief: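 Human CRTh2 binding assay run with 0.5% human serum albumin added to the assay buffer to mimic binding to blood proteins. IC50 is reported as the mean of at least three experiments.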

[29] = biological target: Prostaglandin E2 receptor EP2 subtype (Homo sapiens, UniProt P43116); experiment: Inhibition of PGE2 binding to human EP2 receptor
Sequence of Prostaglandin E2 receptor EP2 subtype (P43116 whole entry): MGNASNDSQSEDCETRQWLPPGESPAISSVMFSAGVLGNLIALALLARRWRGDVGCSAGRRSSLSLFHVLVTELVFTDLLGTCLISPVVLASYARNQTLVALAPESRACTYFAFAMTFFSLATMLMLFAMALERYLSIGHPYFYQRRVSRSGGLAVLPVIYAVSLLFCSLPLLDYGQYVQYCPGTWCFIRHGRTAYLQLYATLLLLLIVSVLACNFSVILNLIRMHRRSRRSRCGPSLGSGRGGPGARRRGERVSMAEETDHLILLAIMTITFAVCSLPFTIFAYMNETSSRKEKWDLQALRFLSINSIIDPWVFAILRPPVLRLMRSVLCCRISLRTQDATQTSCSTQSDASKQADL

[30] = biological target: T5, Thromboxane A2 receptor (Homo sapiens, UniProt P21731); experiment: Antagonist activity at human TP2 receptor assessed as inhibition of U46619-induced Ca2+ mobilization by FLIPR assay; type: functional; method in brief: as §6
T5 sequence (P21731 whole entry): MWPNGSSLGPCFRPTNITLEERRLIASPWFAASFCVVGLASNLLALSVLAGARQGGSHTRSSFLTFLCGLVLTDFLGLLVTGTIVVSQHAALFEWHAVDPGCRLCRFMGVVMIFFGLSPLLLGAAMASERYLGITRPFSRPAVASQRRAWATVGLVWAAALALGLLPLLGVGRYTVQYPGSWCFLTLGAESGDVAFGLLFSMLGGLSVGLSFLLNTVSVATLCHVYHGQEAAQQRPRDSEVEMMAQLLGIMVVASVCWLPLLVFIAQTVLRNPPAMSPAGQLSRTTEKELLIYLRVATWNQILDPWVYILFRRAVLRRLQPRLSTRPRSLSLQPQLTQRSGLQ

[31] = biological target: T4, Prostaglandin D2 receptor 2; experiment: Antagonist activity at PGD2-induced human CRTh2 receptor activation expressed in HEK293 cells assessed as intracellular Ca2+ liberation by FLIPR assay; type: functional, cell-based
Method in brief: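 HEK-293 cells stably expressing human CRTh2 were stimulated with PGD2. Antagonism of intracellular Ca2+ liberation was read by FLIPR. IC50 is the mean of at least three experiments.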

Molecule `N#C/C(=C\c1cn(CC(=O)O)c2ccccc12)C(=O)N1CCCc2ccccc21` has a bioavailability [1] of 18%, a Vd [2] of 0.7 L/kg and a half-life [3] of 1 h. The clearance [4] was 14 mL/min/kg, the Cmax [5] was 213 ng/mL and the AUC(0-t) [6] was 2200 ng·h/mL. For the same molecule, the remaining at 4 h [7] was 68%, the remaining at 1 h [8] was 93% and the solubility [9] was 7 µg/mL (≈ 18.2 µM). For the same molecule, the solubility [10] was 670 µg/mL (≈ 1740 µM), the solubility [11] was 17 µg/mL (≈ 44.1 µM) and the logD [12] was -0.4. The hepatocyte CLint [13] was 11 µL/min/1e6 cells, the microsomal CLint [14] was 32 µL/min/mg and the remaining at 4 h [15] was 95%. For the same molecule, the microsomal CLint [16] was 6 µL/min/mg, the half-life [17] was over 4 h and the half-life [18] was over 4 h. It also gave a remaining at 4 h [19] of 90%, an IC50 [20] of over 10 µM and an IC50 [21] of over 10 µM. It also gave an IC50 [22] of over 10 µM, an IC50 [23] of over 10 µM and an IC50 [24] of over 10 µM. For the same molecule, the IC50 [25] was over 10 µM, the IC50 [26] was 8.2 µM and the IC50 [27] was 0.014 µM. It also gave an IC50 [28] of 0.01 µM, an IC50 [29] of over 10 µM and an IC50 [30] of over 25 µM.

For `O=C(O)Cn1c2c(c3ccccc31)CN(C(=O)c1ccccc1)CC2`, the bioavailability [1] was 14%, the Vd [2] was 0.5 L/kg and the half-life [3] was 2.3 h. For the same molecule, the clearance [4] was 4.6 mL/min/kg, the Cmax [5] was 600 ng/mL and the AUC(0-t) [6] was 6300 ng·h/mL. For the same molecule, the remaining at 4 h [7] was 100%, the remaining at 1 h [8] was 100% and the solubility [9] was 515 µg/mL (≈ 1540 µM). The solubility [10] was 810 µg/mL (≈ 2420 µM), the solubility [11] was 64 µg/mL (≈ 191 µM) and the remaining at 4 h [15] was 90%. It also gave a remaining at 4 h [19] of 90%, an IC50 [20] of over 50 µM and an IC50 [21] of over 50 µM. For the same molecule, the IC50 [22] was over 15 µM, the IC50 [23] was over 10 µM and the IC50 [24] was over 10 µM. The IC50 [25] was over 10 µM, the IC50 [26] was over 10 µM and the IC50 [27] was 0.017 µM. For the same molecule, the IC50 [28] was 0.015 µM, the IC50 [29] was over 10 µM and the IC50 [31] was 0.17 µM. It also gave an IC50 [30] of over 25 µM.
